Results from ChEMBL document CHEMBL1629526, “4-[1-(Substituted aryl/alkyl carbonyl)-benzoimidazol-2-yl]-benzenesulfonic acids: synthesis, antimicrobial activity, QSAR studies, and antiviral evaluation” (Eur J Med Chem, 2010).
In brackets after ≈: the same amount, converted by molar mass.

What was measured:
Staphylococcus aureus = test: Antimicrobial activity against Staphylococcus aureus after 24 hrs by tube dilution method; assay type: functional
Bacillus subtilis = test: Antimicrobial activity against Bacillus subtilis after 24 hrs by tube dilution method; assay type: functional
How it was run: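 Serial dilutions in double-strength nutrient broth (I.P.) with ciprofloxacin as reference, tube dilution, incubated 37 °C for 24 h. MIC is the lowest concentration that inhibited growth.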

Escherichia coli = test: Antimicrobial activity against Escherichia coli after 24 hrs by tube dilution method; assay type: functional
Candida albicans = test: Antimicrobial activity against Candida albicans after 48 hrs by tube dilution method; assay type: functional
Aspergillus niger = test: Antimicrobial activity against Aspergillus niger after 7 days by tube dilution method; assay type: functional; details: 168 h
[1] = Cytotoxicity against cat CRFK cells assessed as cell viability by MTS assay; assay type: cell-based, Felis catus; details: crfk
How it was run: (§1)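 Uninfected cultures were run in parallel with the antiviral assays. Viability was read by colorimetric formazan MTS assay.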

Felid alphaherpesvirus 1 = test: Antiviral activity against Feline herpesvirus 1 infected in cat CRFK cells assessed as inhibition of virus induced cytopathicity after 2 to 4 days by MTS assay; assay type: functional, organism-based; details: Felid alphaherpesvirus 1, CRFK
Feline coronavirus = test: Antiviral activity against Feline coronavirus infected in cat CRFK cells assessed as inhibition of virus induced cytopathicity after 2 to 4 days by MTS assay; assay type: functional, organism-based; details: Alphacoronavirus 1, CRFK
[2] = Cytotoxicity against human HEL cells assessed as altered cell morphology; assay type: cell-based
How it was run: (§2)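 Uninfected cell cultures run alongside the antiviral assays, exposed to serial compound dilutions and incubated at 37 °C for 2–4 days. Toxicity was scored microscopically and reported as the minimum cytotoxic concentration (MCC), the lowest concentration causing a detectable change in normal cell morphology.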

Human alphaherpesvirus 1 [3] = test: Antiviral activity against Herpes simplex virus 1 KOS infected in HEL cells assessed as inhibition of virus induced cytopathicity after 2 to 4 days by MTS assay; assay type: functional, organism-based; details: Human alphaherpesvirus 1, KOS
Human alphaherpesvirus 2 = test: Antiviral activity against Herpes simplex virus 2 G infected in HEL cells assessed as inhibition of virus induced cytopathicity after 2 to 4 days by MTS assay; assay type: functional, organism-based; details: Human alphaherpesvirus 2, strain G
Vaccinia virus = test: Antiviral activity against Vaccinia virus infected in HEL cells assessed as inhibition of virus induced cytopathicity after 2 to 4 days by MTS assay; assay type: functional, organism-based; details: Orthopoxvirus vaccinia
[4] = test system: Vesicular stomatitis virus; test: Antiviral activity against Vesicular stomatitis virus infected in HEL cells assessed as inhibition of virus induced cytopathicity after 2 to 4 days by MTS assay; assay type: functional, organism-based
Human alphaherpesvirus 1 [5] = test: Antiviral activity against thymidine kinase deficient acyclovir-resistant Herpes simplex virus 1 KOS infected in HEL cells assessed as inhibition of virus induced cytopathicity after 2 to 4 days by MTS assay; assay type: functional, organism-based; details: Human alphaherpesvirus 1, KOS
HeLa = test: (§3) Cytotoxicity against human HeLa cells assessed as cell viability by MTS assay; assay type: cell-based; details: hela; how it was run: as §1
[6] = Cytotoxicity against human HeLa cells assessed as altered cell morphology; assay type: cell-based; how it was run: as §2
[7] = test system: Vesicular stomatitis virus; test: Antiviral activity against Vesicular stomatitis virus infected in human HeLa cells assessed as inhibition of virus induced cytopathicity by visual scoring of CPE; assay type: functional, organism-based
[8] = test system: Vesicular stomatitis virus; test: Antiviral activity against Vesicular stomatitis virus infected in human HeLa cells assessed as inhibition of virus induced cytopathicity after 2 to 4 days by MTS assay; assay type: functional, organism-based
Coxsackievirus B4 [9] = test: Antiviral activity against coxsackievirus B4 infected in human HeLa cells assessed as inhibition of virus induced cytopathicity by visual scoring of CPE; assay type: functional, organism-based; details: Enterovirus B
Coxsackievirus B4 [10] = test: Antiviral activity against coxsackievirus B4 infected in human HeLa cells assessed as inhibition of virus induced cytopathicity after 2 to 4 days by MTS assay; assay type: functional, organism-based; details: Enterovirus B
[11] = test system: Respiratory syncytial virus; test: Antiviral activity against Respiratory syncytial virus infected in human HeLa cells assessed as inhibition of virus induced cytopathicity by visual scoring of CPE; assay type: functional, organism-based
[12] = test system: Respiratory syncytial virus; test: Antiviral activity against Respiratory syncytial virus infected in human HeLa cells assessed as inhibition of virus induced cytopathicity after 2 to 4 days by MTS assay; assay type: functional, organism-based
MDCK = test: Cytotoxicity against MDCK cells assessed as cell viability by MTS assay; assay type: cell-based, Canis lupus familiaris; details: dog, mdck; how it was run: as §1
[13] = Cytotoxicity against MDCK cells assessed as altered cell morphology; assay type: cell-based, Canis lupus familiaris; details: dog; how it was run: as §2
Influenza A virus [14] = test: Antiviral activity against Influenza A H1N1 virus subtype infected in MDCK cells assessed as inhibition of virus induced cytopathicity by visual scoring of CPE; assay type: functional, organism-based
Influenza A virus [15] = test: Antiviral activity against Influenza A H1N1 virus subtype infected in MDCK cells assessed as inhibition of virus induced cytopathicity after 2 to 4 days by MTS assay; assay type: functional, organism-based
Influenza A virus [16] = test: Antiviral activity against Influenza A H3N2 virus subtype infected in MDCK cells assessed as inhibition of virus induced cytopathicity by visual scoring of CPE; assay type: functional, organism-based
Influenza A virus [17] = test: Antiviral activity against Influenza A H3N2 virus subtype infected in MDCK cells assessed as inhibition of virus induced cytopathicity after 2 to 4 days by MTS assay; assay type: functional, organism-based
Influenza B virus [18] = test: Antiviral activity against Influenza B virus infected in MDCK cells assessed as inhibition of virus induced cytopathicity by visual scoring of CPE; assay type: functional, organism-based
Influenza B virus [19] = test: Antiviral activity against Influenza B virus infected in MDCK cells assessed as inhibition of virus induced cytopathicity after 2 to 4 days by MTS assay; assay type: functional, organism-based
[20] = Cytotoxicity against african green monkey Vero cells assessed as altered cell morphology; assay type: cell-based; details: chlorocebus sabaeus; how it was run: as §2
Human respirovirus 3 = test: Antiviral activity against parainfluenza-3 virus infected in african green monkey Vero cells assessed as inhibition of virus induced cytopathicity after 2 to 4 days by MTS assay; assay type: functional, organism-based; details: Human respirovirus 3, Vero
[21] = test system: Mammalian orthoreovirus 1; test: Antiviral activity against Reovirus 1 virus infected in african green monkey Vero cells assessed as inhibition of virus induced cytopathicity after 2 to 4 days by MTS assay; assay type: functional, organism-based; details: Mammalian orthoreovirus 1, Vero
Sindbis virus = test: Antiviral activity against Sindbis virus infected in african green monkey Vero cells assessed as inhibition of virus induced cytopathicity after 2 to 4 days by MTS assay; assay type: functional, organism-based
Coxsackievirus B4 [22] = test: Antiviral activity against Coxsackie virus B4 infected in african green monkey Vero cells assessed as inhibition of virus induced cytopathicity after 2 to 4 days by MTS assay; assay type: functional, organism-based; details: Enterovirus B
Punta Toro virus = test: Antiviral activity against Punta Toro virus infected in african green monkey Vero cells assessed as inhibition of virus induced cytopathicity after 2 to 4 days by MTS assay; assay type: functional, organism-based
[23] = as §3; assay type: cell-based; details: HeLa cells; how it was run: as §1

SMILES | MBC (Staphylococcus aureus) [µg/mL] | MBC (Bacillus subtilis) [µg/mL] | MBC (Escherichia coli) [µg/mL] | MFC (Candida albicans) [µg/mL] | MFC (Aspergillus niger) [µg/mL] | CC50 [1] [µg/mL] | EC50 (Felid alphaherpesvirus 1) [µg/mL] | EC50 (Feline coronavirus) [µg/mL] | MCC [2] [µg/mL] | EC50 (Human alphaherpesvirus 1 [3]) [µg/mL] | EC50 (Human alphaherpesvirus 2) [µg/mL] | EC50 (Vaccinia virus) [µg/mL] | EC50 [4] [µg/mL] | EC50 (Human alphaherpesvirus 1 [5]) [µg/mL] | CC50 (HeLa) [µg/mL] | MCC [6] [µg/mL] | EC50 [8] [µg/mL] | EC50 (Coxsackievirus B4 [10]) [µg/mL] | EC50 [12] [µg/mL] | MCC [20] [µg/mL] | also measured
Nc1ccccc1C(=O)n1c(-c2ccc(S(=O)(=O)O)cc2)nc2ccccc21 | 50 (≈ 127 µM) | > 50 | 1.56 (≈ 3.97 µM) | 50 (≈ 127 µM) | > 50 | 11 (≈ 28 µM) | > 4 | > 4 | > 100 | > 100 | > 100 | > 100 | > 100 | > 100 | > 100 | ≥ 20 | > 20 | > 20 | > 20 | 20 | EC50 [7]: > 20 µg/mL; EC50 (Coxsackievirus B4 [9]): > 20 µg/mL; EC50 [11]: > 20 µg/mL; CC50 (MDCK): 4.1 µg/mL (≈ 10.4 µM); MCC [13]: ≥ 4 µg/mL; EC50 (Influenza A virus [14]): > 4 µg/mL; EC50 (Influenza A virus [15]): > 4 µg/mL; EC50 (Influenza A virus [16]): > 4 µg/mL; EC50 (Influenza A virus [17]): > 4 µg/mL; EC50 (Influenza B virus [18]): > 4 µg/mL; EC50 (Influenza B virus [19]): > 4 µg/mL; EC50 (Human respirovirus 3): > 4 µg/mL; EC50 [21]: > 4 µg/mL; EC50 (Sindbis virus): > 4 µg/mL; EC50 (Coxsackievirus B4 [22]): > 4 µg/mL; EC50 (Punta Toro virus): > 4 µg/mL
Nc1ccc(C(=O)n2c(-c3ccc(S(=O)(=O)O)cc3)nc3ccccc32)cc1 | 12.5 (≈ 31.8 µM) | > 50 | 25 (≈ 63.5 µM) | > 50 | > 50 | > 100 | > 100 | > 100 | > 100 | > 100 | > 100 | > 100 | > 100 | > 100 | > 100 | > 100 | > 100 | > 100 | > 100 | > 100 | EC50 [7]: > 100 µg/mL; EC50 (Coxsackievirus B4 [9]): > 100 µg/mL; EC50 [11]: > 100 µg/mL; CC50 (MDCK): 46.8 µg/mL (≈ 119 µM); MCC [13]: 20 µg/mL; EC50 (Influenza A virus [14]): > 4 µg/mL; EC50 (Influenza A virus [15]): > 4 µg/mL; EC50 (Influenza A virus [16]): > 4 µg/mL; EC50 (Influenza A virus [17]): > 4 µg/mL; EC50 (Influenza B virus [18]): > 4 µg/mL; EC50 (Influenza B virus [19]): > 4 µg/mL; EC50 (Human respirovirus 3): > 100 µg/mL; EC50 [21]: > 100 µg/mL; EC50 (Sindbis virus): > 100 µg/mL; EC50 (Coxsackievirus B4 [22]): > 100 µg/mL; EC50 (Punta Toro virus): > 100 µg/mL
Nc1ncnc2c1ncn2C[C@H](O)CO [(S)-DHPA] | – | – | – | – | – | – | – | – | – | – | – | – | – | – | – | > 250 | > 250 | > 250 | > 250 | > 250 | CC50 [23]: > 250 µg/mL
